Assay results: ChEMBL document CHEMBL2169837 (J Med Chem, 2012)
≈ marks a conversion by molar mass, not a printed value. Calls of active or inactive are those of the source. The calls are words filed in the database; no cut-off is given here.

What was measured:
Vasopressin V2 receptor [1] = target: T1, Vasopressin V2 receptor (Homo sapiens, UniProt P30518); experiment: Antagonist activity at human vasopressin V2 receptor expressed in CHO cells assessed as inhibition of AVP-induced cAMP accumulation after 30 mins by TR-FRET based HTRF assay; assay type: functional, cell-based
T1 sequence (P30518 whole entry): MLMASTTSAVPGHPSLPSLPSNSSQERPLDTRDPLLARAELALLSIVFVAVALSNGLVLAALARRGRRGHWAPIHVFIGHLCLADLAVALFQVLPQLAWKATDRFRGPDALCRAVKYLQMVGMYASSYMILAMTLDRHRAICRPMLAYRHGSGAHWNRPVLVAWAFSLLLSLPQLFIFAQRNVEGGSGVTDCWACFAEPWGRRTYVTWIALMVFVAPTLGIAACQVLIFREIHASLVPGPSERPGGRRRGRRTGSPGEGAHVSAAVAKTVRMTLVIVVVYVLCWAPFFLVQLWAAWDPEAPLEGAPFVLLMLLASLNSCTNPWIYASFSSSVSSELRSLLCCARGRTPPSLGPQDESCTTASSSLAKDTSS
Method in brief: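 CHO cells stably expressing human V2R, 5 × 10^3 per well on polyornithine, used 24 h after seeding. Incubated 30 min at 37 °C with compound (10−12 to 10−5 M) plus phosphodiesterase inhibitor RO 201724 0.1 mM. Antagonist mode run with 1 nM AVP. Cells lysed and cAMP read by HTRF (TR-FRET). Kact/Kinact from three independent experiments in triplicate, mean ± SEM.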

Vasopressin V2 receptor [2] = target: T1, Vasopressin V2 receptor; experiment: Agonist activity at human vasopressin V2 receptor expressed in CHO cells assessed as cAMP accumulation after 30 mins by TR-FRET based HTRF assay; assay type: functional, cell-based
Method in brief: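 CHO cells stably expressing human V2R, 5 × 10^3 per well on polyornithine, used 24 h after seeding. Cells lysed and cAMP read by HTRF (TR-FRET). Kact/Kinact from three independent experiments in triplicate, mean ± SEM.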

[3] = Solubility of the compound in HEPES buffer at pH 7.4 after 24 hrs; assay type: physicochemical
Method in brief: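 Solubility measured in pH 7.4 HEPES buffer after 24 h incubation at 22 °C.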

Vasopressin V2 receptor [4] = target: T1, Vasopressin V2 receptor; experiment: Displacement of [3H]-AVP from human vasopressin V2 receptor expressed in CHO cells after 30 mins; assay type: cell-based
Oxytocin receptor = target: T2, Oxytocin receptor (Homo sapiens, UniProt P30559); experiment: Displacement of [3H]-AVP from human oxytocin receptor expressed in CHO cells after 30 mins; assay type: cell-based
T2 sequence (P30559 whole entry): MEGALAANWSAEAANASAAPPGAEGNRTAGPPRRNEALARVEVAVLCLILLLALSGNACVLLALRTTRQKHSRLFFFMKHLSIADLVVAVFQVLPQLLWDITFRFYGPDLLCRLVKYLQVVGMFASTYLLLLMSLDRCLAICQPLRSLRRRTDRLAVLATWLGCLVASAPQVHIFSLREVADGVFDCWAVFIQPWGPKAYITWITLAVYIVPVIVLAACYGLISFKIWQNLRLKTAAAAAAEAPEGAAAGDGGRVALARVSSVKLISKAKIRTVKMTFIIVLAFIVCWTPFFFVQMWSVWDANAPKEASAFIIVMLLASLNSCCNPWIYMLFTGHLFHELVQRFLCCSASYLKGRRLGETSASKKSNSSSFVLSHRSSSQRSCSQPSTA

[5] = target: T3, Vasopressin V1b receptor (Homo sapiens) (UniProt P47901); experiment: Displacement of [3H]-AVP from human vasopressin V1b receptor expressed in CHO cells at 10 uM after 30 mins; assay type: cell-based
T3 sequence (whole entry): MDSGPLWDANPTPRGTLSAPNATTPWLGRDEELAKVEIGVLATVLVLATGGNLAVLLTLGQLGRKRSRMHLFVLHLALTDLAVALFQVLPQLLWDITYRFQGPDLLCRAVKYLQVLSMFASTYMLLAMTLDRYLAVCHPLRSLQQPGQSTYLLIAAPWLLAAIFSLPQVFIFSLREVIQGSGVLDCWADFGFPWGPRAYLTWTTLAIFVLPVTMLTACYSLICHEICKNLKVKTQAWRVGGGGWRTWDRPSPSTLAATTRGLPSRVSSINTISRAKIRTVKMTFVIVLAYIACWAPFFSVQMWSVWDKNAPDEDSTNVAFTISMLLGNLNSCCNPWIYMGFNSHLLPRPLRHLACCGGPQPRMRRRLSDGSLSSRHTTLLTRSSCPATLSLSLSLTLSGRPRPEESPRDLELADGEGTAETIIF
Method in brief: (§1)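 Human OTR, V1aR or V1bR membranes from CHO cells, [3H]-AVP displacement with compound at a single 10 μM concentration, 30 min at 30 °C in Tris-HCl pH 7.4/MgCl2/BSA buffer.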

Vasopressin V1b receptor = target: T4, Vasopressin V1b receptor (Homo sapiens, UniProt P47901); experiment: Displacement of [3H]-AVP from human vasopressin V1b receptor expressed in CHO cells after 30 mins; assay type: cell-based
T4 sequence (P47901 whole entry): T3 sequence (whole entry)

Vasopressin V1a receptor [6] = target: T5, Vasopressin V1a receptor (Homo sapiens, UniProt P37288); experiment: Displacement of [3H]-AVP from human vasopressin V1a receptor expressed in CHO cells at 10 uM after 30 mins; assay type: cell-based; method in brief: as §1
Target sequence in this assay (P37288 whole entry, looked up): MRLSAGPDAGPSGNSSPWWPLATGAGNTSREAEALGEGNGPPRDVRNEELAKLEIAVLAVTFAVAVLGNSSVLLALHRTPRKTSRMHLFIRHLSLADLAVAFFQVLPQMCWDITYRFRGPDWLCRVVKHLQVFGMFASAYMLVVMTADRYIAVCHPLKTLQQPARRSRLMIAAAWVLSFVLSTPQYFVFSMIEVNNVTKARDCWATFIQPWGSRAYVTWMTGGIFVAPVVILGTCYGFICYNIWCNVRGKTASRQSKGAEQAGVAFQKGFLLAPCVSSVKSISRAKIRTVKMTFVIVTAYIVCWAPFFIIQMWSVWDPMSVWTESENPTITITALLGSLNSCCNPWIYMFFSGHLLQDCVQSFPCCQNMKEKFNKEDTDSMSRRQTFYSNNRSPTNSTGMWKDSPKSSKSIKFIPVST

Vasopressin V1a receptor [7] = target: T5, Vasopressin V1a receptor; experiment: Displacement of [3H]-AVP from human vasopressin V1a receptor expressed in CHO cells after 30 mins; assay type: cell-based
Target sequence in this assay (P37288 whole entry): as the sequence (P37288 whole entry, looked up) above

Vasopressin V2 receptor [8] = target: T1, Vasopressin V2 receptor; experiment: Binding affinity to SNAP-tagged vasopressin V2 receptor expressed in HEK293 cells after 1 hr by TR-FRET assay; assay type: cell-based
Method in brief: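 HEK 293T cells electroporated with SNAP-tag–V2R and grown 48 h. Receptor labeled 1 h at 37 °C with SNAP-Lumi4-Tb (100 nM) or SNAP-RED (300 nM), then washed. Rising fluorescent-ligand concentrations added and incubated overnight at 4 °C. TR-FRET read with excitation 340 nm, emission 620/665 nm. Nonspecific binding taken with 10 μM unlabeled ligand. Kd from saturation, three experiments in triplicate.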

Homo sapiens = species on record: Homo sapiens; experiment: Selectivity ratio of Ki for human oxytocin receptor to Ki for human vasopressin V2 receptor
[9] = target: T6, Oxytocin receptor (Homo sapiens) (UniProt P30559); experiment: Displacement of [3H]-AVP from human oxytocin receptor expressed in CHO cells at 10 uM after 30 mins; assay type: cell-based; method in brief: as §1
T6 sequence (whole entry): T2 sequence (P30559 whole entry)

Row | Compound | Kb (Vasopressin V2 receptor [1]) | inhibition (Vasopressin V2 receptor [1]) | Activity (Vasopressin V2 receptor [2]) | solubility at 24 h [3] | Ki (Vasopressin V2 receptor [4]) | Ki (Oxytocin receptor) | inhibition [5] | Ki (Vasopressin V1b receptor) | inhibition (Vasopressin V1a receptor [6]) | Ki (Vasopressin V1a receptor [7]) | Kd (Vasopressin V2 receptor [8]) | Ratio Ki (Homo sapiens) | inhibition [9]
1 | CCN(CC)c1ccc2c(-c3ccc(S(=O)(=O)NCCCCC(=O)NC4CCCN(C(=O)c5ccc(NC(=O)c6ccccc6-c6ccccc6)cc5)c5ccccc54)cc3S(=O)(=O)[O-])c3ccc(=[N+](CC)CC)cc-3oc2c1 (stereo not given) | 0.66 nM | Dose-dependent effect | inactive | 3.1 µM (≈ 3.41 µg/mL) | 7.6 nM |  |  |  |  |  |  |  | 
2 | CCN(CC)c1ccc2c(-c3ccc(S(=O)(=O)NC4CCCN(C(=O)c5ccc(NC(=O)c6ccccc6-c6ccccc6)cc5)c5ccccc54)cc3S(=O)(=O)[O-])c3ccc(=[N+](CC)CC)cc-3oc2c1 (stereo not given) | 3.8 nM | Dose-dependent effect | inactive | 2.1 µM (≈ 2.1 µg/mL) | 25.3 nM |  |  |  |  |  |  |  | 
3 | CCN(CC)c1ccc2c(-c3ccc(S(=O)(=O)NCCOCCOCCOCCC(=O)NC4CCCN(C(=O)c5ccc(NC(=O)c6ccccc6-c6ccccc6)cc5)c5ccccc54)cc3S(=O)(=O)[O-])c3ccc(=[N+](CC)CC)cc-3oc2c1 (stereo not given) | 8.91 nM | Dose-dependent effect | inactive | 6.2 µM (≈ 7.47 µg/mL) | 16.8 nM |  |  |  |  |  |  |  | 
4 | O=C(CCC(=O)NC1CCCN(C(=O)c2ccc(NC(=O)c3ccccc3-c3ccccc3)cc2)c2ccccc21)NCc1cn(CCOCCOCCOCCNC(=S)Nc2ccc(-c3c4ccc(=O)cc-4oc4cc(O)ccc34)c(C(=O)O)c2)nn1 (stereo not given) | 0.78 nM | Dose-dependent effect | inactive |  | 26.1 nM | 665 nM | < 50% | > 10000 nM | < 50% | > 10000 nM | 11.1 nM | 25 | 

Second part, the molecule after the results:

Row | Kb (Vasopressin V2 receptor [1]) | inhibition (Vasopressin V2 receptor [1]) | Activity (Vasopressin V2 receptor [2]) | solubility at 24 h [3] | Ki (Vasopressin V2 receptor [4]) | Ki (Oxytocin receptor) | inhibition [5] | Ki (Vasopressin V1b receptor) | inhibition (Vasopressin V1a receptor [6]) | Ki (Vasopressin V1a receptor [7]) | Kd (Vasopressin V2 receptor [8]) | Ratio Ki (Homo sapiens) | inhibition [9] | Compound
5 | 164 nM | Dose-dependent effect | inactive |  | 188 nM | 307 nM | < 50% | > 10000 nM | < 50% | > 10000 nM |  |  |  | CCN(CC)c1ccc2c(-c3ccc(S(=O)(=O)[O-])cc3S(=O)(=O)NCCOCCOCCOCCn3cc(CNC(=O)CCC(=O)NC4CCCN(C(=O)c5ccc(NC(=O)c6ccccc6C)cc5)c5ccccc54)nn3)c3ccc(=[N+](CC)CC)cc-3oc2c1 (stereo not given)
6 | 0.1 nM | Dose-dependent effect | inactive |  | 9.02 nM | 808 nM | < 50% | > 10000 nM |  | 1750 nM | 2.33 nM |  |  | CCN1/C(=C/C=C/C=C/C2=[N+](CC)c3ccc(S(=O)(=O)[O-])cc3C2(C)C)C(C)(CCCC(=O)NCCOCCOCCOCCn2cc(CNC(=O)CCC(=O)NC3CCCN(C(=O)c4ccc(NC(=O)c5ccccc5-c5ccccc5)cc4)c4ccccc43)nn2)c2cc(S(=O)(=O)O)ccc21 (stereo not given)
7 | 1.96 nM | Dose-dependent effect | inactive | 2.1 µM (≈ 2.85 µg/mL) | 4 nM | > 10000 nM | < 50% | > 10000 nM | < 50% | > 10000 nM |  |  | < 50% | CCN(CC)c1ccc2c(-c3ccc(S(=O)(=O)NCCOCCOCCOCCn4cc(CNC(=O)CCC(=O)NC5CCCN(C(=O)c6ccc(NC(=O)c7ccccc7-c7ccccc7)cc6)c6ccccc65)nn4)cc3S(=O)(=O)[O-])c3ccc(=[N+](CC)CC)cc-3oc2c1 (stereo not given)
